Laboratory results reported in ChEMBL document CHEMBL1136991, “Novel potent BRAF inhibitors: toward 1 nM compounds through optimization of the central phenyl ring” (J Med Chem, 2009).

Key:
[1] = Growth inhibition of human WM266.4 cells expressing BRAF V600E mutant after 5 days by SRB assay; type: functional; conditions: WM 266-4, 120 h
Procedure, shortened: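 WM266.4 human melanoma cells, which are driven by mutant BRAF, were assayed for proliferation by sulforhodamine B (SRB) staining; the value is a GI50.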

[2] = target: MAP/microtubule affinity-regulating kinase 3 (Homo sapiens) (UniProt P27448); assay: Inhibition of MARK3 at 1 uM relative to control
[3] = target: Maternal embryonic leucine zipper kinase (Homo sapiens) (UniProt Q14680); assay: Inhibition of MELK at 1 uM relative to control
[4] = target: Protein kinase C alpha type (Homo sapiens) (UniProt P17252); assay: Inhibition of PKCalpha at 1 uM relative to control
[5] = target: T1, Serine/threonine-protein kinase D1 (Homo sapiens) (UniProt Q15139); assay: Inhibition of PKD1 at 1 uM relative to control
T1 sequence (whole entry): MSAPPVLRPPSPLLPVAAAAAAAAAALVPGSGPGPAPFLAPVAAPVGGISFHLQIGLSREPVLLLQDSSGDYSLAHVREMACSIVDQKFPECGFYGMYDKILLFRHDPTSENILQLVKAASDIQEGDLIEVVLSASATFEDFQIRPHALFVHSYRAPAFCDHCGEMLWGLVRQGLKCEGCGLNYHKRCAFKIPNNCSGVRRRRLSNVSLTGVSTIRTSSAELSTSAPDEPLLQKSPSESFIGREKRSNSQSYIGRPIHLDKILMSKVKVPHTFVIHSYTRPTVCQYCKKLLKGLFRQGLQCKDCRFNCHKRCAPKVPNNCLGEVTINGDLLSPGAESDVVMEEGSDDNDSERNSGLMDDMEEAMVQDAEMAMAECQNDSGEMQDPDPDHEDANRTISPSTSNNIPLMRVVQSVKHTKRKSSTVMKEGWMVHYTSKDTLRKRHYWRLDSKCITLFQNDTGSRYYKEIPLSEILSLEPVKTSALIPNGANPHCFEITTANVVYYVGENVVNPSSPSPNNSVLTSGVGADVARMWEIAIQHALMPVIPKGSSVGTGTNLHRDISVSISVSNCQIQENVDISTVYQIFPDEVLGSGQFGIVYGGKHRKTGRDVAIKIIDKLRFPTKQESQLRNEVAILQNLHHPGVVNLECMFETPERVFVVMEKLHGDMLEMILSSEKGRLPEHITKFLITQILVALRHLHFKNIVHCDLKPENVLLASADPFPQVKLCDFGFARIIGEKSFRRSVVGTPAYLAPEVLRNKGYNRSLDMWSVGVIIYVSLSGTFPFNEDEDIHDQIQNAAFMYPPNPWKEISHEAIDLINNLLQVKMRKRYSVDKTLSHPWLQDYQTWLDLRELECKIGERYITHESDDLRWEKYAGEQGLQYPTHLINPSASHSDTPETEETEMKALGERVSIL

[6] = target: Serine/threonine-protein kinase PAK 6 (Homo sapiens) (UniProt Q9NQU5); assay: Inhibition of PAK6 at 1 uM relative to control
[7] = target: Mitogen-activated protein kinase 1 (Homo sapiens) (UniProt P28482); assay: Inhibition of ERK2 at 1 uM relative to control
[8] = target: Mitogen-activated protein kinase 14 (Homo sapiens) (UniProt Q16539); assay: Inhibition of p38alpha at 1 uM relative to control
[9] = target: Calcium/calmodulin-dependent protein kinase kinase 2 (Homo sapiens) (UniProt Q96RR4); assay: Inhibition of CAMKKb at 1 uM relative to control
[10] = target: T2, Inhibitor of nuclear factor kappa-B kinase subunit beta (Homo sapiens) (UniProt O14920); assay: Inhibition of IKK-beta at 1 uM relative to control
T2 sequence (whole entry): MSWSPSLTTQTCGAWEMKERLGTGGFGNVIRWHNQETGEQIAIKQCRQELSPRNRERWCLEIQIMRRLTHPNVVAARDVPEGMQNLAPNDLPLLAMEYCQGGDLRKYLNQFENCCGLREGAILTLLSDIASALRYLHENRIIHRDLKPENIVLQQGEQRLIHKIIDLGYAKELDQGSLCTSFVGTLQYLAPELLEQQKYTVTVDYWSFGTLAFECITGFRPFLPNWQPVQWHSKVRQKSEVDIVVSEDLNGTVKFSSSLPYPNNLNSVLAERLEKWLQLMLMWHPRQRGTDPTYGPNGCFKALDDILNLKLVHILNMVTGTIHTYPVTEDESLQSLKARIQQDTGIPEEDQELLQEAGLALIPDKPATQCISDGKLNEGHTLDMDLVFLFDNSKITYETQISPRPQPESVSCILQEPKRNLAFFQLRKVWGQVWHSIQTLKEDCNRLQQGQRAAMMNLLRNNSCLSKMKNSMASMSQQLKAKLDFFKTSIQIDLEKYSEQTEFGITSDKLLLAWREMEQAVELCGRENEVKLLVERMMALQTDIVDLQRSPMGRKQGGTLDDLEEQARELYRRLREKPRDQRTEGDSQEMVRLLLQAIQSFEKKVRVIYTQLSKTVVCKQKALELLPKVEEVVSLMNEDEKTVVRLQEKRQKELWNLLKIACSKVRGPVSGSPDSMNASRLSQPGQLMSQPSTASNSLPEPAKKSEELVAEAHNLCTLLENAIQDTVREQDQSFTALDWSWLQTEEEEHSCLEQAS

[11] = target: Serine/threonine-protein kinase PAK 4 (Homo sapiens) (UniProt O96013); assay: Inhibition of PAK4 at 1 uM relative to control
[12] = target: Serine/threonine-protein kinase Nek7 (Homo sapiens) (UniProt Q8TDX7); assay: Inhibition of NEK7 at 1 uM relative to control
[13] = target: Glycogen synthase kinase-3 beta (Homo sapiens) (UniProt P49841); assay: Inhibition of GSK3-beta at 1 uM relative to control
Chain of Glycogen synthase kinase-3 beta (Homo sapiens) (P49841 whole entry, looked up): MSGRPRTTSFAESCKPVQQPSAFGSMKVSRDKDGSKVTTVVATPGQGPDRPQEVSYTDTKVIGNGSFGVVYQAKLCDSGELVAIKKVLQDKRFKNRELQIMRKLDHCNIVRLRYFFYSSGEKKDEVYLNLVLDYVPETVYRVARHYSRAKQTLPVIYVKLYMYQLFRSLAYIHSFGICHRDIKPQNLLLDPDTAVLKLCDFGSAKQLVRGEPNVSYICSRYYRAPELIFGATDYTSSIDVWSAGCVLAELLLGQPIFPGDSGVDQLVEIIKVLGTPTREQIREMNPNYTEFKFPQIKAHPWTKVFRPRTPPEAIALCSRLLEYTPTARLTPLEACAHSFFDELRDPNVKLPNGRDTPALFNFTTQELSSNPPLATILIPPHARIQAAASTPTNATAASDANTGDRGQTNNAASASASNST

Chain of Serine/threonine-protein kinase Nek7 (Homo sapiens) (Q8TDX7 whole entry, looked up): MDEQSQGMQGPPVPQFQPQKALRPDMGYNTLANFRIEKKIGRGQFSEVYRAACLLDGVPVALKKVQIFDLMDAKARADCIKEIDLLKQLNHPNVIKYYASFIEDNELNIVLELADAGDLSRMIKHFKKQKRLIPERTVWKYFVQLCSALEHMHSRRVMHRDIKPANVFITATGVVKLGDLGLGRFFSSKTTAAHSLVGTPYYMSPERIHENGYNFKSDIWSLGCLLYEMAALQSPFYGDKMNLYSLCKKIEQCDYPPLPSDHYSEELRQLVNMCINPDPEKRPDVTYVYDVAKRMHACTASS
Chain of Serine/threonine-protein kinase PAK 6 (Homo sapiens) (Q9NQU5 whole entry, looked up): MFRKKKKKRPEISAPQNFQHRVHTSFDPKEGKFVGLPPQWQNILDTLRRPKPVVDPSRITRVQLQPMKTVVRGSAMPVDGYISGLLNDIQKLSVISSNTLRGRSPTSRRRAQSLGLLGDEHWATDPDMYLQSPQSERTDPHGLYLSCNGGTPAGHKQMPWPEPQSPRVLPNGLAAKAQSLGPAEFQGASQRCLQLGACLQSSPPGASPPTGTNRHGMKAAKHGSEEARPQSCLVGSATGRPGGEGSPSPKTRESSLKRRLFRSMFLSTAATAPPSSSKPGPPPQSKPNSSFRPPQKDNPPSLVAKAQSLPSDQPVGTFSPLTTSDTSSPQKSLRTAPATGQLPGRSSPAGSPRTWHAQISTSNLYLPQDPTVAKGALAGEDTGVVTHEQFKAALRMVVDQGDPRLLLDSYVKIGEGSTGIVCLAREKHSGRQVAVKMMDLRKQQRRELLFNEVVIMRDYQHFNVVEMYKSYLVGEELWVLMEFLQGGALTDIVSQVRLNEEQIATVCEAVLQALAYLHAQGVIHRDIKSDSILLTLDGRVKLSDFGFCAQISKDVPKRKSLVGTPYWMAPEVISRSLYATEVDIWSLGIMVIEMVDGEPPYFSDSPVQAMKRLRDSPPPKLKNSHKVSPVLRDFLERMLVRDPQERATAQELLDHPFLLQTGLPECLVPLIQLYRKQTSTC
Chain of Serine/threonine-protein kinase PAK 4 (Homo sapiens) (O96013 whole entry, looked up): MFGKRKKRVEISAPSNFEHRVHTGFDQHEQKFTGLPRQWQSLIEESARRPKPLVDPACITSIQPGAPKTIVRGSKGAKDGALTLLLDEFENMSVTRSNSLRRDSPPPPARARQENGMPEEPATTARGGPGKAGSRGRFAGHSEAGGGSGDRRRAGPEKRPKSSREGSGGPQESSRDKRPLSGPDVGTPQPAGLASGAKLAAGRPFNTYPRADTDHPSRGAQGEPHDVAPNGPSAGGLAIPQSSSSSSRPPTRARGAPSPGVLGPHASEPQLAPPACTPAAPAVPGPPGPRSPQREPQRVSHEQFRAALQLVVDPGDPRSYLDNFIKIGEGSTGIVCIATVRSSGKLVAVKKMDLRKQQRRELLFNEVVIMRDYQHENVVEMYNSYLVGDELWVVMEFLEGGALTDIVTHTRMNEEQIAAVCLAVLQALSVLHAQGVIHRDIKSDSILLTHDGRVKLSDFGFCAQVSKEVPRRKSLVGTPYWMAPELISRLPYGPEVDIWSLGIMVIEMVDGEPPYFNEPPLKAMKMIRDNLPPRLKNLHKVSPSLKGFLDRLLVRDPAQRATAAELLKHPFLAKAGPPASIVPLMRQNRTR
Chain of Mitogen-activated protein kinase 1 (Homo sapiens) (P28482 whole entry): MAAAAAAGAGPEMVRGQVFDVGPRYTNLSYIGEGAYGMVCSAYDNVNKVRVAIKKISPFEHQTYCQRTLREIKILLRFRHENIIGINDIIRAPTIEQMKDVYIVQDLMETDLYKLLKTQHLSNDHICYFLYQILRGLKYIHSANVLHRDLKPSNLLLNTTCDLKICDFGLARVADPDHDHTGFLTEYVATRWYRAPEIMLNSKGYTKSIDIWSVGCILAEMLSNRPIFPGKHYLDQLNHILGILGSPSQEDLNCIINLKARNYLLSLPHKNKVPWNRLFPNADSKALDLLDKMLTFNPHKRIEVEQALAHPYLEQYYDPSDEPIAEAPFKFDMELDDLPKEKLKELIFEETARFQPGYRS
Chain of Mitogen-activated protein kinase 14 (Homo sapiens) (Q16539 whole entry): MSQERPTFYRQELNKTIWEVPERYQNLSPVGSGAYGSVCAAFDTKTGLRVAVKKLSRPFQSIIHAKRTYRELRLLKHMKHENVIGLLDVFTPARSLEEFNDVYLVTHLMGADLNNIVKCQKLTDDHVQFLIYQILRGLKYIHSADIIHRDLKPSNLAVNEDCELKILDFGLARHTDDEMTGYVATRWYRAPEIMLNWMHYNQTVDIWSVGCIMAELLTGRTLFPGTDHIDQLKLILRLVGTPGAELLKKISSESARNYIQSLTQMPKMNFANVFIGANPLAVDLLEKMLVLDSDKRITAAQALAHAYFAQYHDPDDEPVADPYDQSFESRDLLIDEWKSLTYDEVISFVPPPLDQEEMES
Chain of Maternal embryonic leucine zipper kinase (Homo sapiens) (Q14680 whole entry, looked up): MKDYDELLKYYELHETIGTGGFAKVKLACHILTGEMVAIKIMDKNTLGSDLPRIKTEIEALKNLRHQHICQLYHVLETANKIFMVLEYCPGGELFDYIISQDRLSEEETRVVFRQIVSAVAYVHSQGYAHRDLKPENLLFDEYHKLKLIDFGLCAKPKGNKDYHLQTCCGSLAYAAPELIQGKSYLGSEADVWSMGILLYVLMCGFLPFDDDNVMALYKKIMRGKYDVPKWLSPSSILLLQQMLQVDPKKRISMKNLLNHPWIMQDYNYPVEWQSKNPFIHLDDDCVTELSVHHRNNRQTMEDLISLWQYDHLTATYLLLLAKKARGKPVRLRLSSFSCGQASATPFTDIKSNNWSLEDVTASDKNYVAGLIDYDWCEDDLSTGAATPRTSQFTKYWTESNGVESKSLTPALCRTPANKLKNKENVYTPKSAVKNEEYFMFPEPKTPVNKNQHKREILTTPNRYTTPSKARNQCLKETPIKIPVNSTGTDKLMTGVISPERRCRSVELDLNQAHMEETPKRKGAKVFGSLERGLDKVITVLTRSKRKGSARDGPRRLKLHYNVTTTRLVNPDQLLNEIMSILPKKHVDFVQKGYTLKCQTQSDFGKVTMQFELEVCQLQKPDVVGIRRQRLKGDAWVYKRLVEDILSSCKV
Chain of Calcium/calmodulin-dependent protein kinase kinase 2 (Homo sapiens) (Q96RR4 2-588 limits assumed): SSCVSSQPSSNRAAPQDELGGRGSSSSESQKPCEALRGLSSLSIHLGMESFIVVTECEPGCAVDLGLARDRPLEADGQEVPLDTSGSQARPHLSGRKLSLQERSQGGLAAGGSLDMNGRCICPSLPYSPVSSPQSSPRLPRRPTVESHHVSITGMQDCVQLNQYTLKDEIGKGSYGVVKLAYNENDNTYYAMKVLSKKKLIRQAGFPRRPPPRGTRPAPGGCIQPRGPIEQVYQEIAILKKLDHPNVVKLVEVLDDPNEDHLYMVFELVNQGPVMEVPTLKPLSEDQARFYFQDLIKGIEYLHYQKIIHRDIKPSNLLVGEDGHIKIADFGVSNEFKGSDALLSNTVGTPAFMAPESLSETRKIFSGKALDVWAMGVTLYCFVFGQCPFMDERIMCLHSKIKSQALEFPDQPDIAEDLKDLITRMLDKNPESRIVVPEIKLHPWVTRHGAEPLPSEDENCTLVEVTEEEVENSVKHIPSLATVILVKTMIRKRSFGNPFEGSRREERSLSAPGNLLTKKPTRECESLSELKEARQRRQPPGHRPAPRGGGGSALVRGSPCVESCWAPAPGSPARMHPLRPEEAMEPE

Row | residual activity [2] | residual activity [3] | residual activity [4] | residual activity [5] | residual activity [6] | residual activity [7] | residual activity [8] | residual activity [9] | residual activity [10] | residual activity [11] | residual activity [12] | residual activity [13] | SMILES | GI50 [1]
1 | 100% | 75% | 75% | 75% | 75% | 75% | < 25% | 75% | 75% | 75% | 75% | 75% | CC(C)(C)c1cccc(NC(=O)Nc2ccc(Oc3ccnc4[nH]c(=O)[nH]c34)c3ccccc23)c1 | 3900 nM
2 | 75% | 100% | 75% | 75% | 100% | 100% | 100% | 100% | 100% | 75% | 100% | 75% | O=C(Nc1cc(C(F)(F)F)ccc1F)Nc1ccc(Oc2ccnc3[nH]c(=O)[nH]c23)c2ccccc12 | 290 nM
3 | 75% | 100% | 75% | 75% | 100% | 100% | < 25% | 50% | 100% | 75% | 100% | 100% | CSc1cc(Oc2ccnc3[nH]c(=O)[nH]c23)ccc1NC(=O)Nc1cccc(C(F)(F)F)c1 | 1060 nM
